Source: ChEMBL document CHEMBL2086252, “Syntheses and evaluation of anticonvulsant activity of novel branched alkyl carbamates” (J Med Chem, 2012)
Activity calls are given as the source filed them. The rule behind the calls is not given here.

How the values were obtained:
[1] = Neurotoxicity in po dosed Sprague-Dawley albino rat assessed as minimal motor impairment by rotarod test; type: toxicity, organism-based; settings: in vivo
Procedure, shortened: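 Rats dosed orally; 4 rats per time point after dosing. Neurotoxicity was scored as motor impairment or sedation and reported as number of animals affected over number tested.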

Mus musculus [2] = test: Anticonvulsant activity in albino CF1 mouse assessed as protection against subcutaneous metrazol-induced seizures at 30 mg/kg, ip after 0.5 hrs; type: functional, organism-based; design: dose 30 mg/kg
Procedure, shortened: (§1)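 Mice dosed ip at 30, 100 or 300 mg/kg, then tested 0.5 h and 4 h after administration in the MES or scMet test. Protection was recorded as animals protected over animals tested. Neurotoxicity was recorded as motor impairment or sedation, as animals affected over animals tested.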

Mus musculus [3] = test: Anticonvulsant activity in albino CF1 mouse assessed as protection against subcutaneous metrazol-induced seizures at 100 mg/kg, ip after 0.5 hrs; type: functional, organism-based; design: dose 100 mg/kg; procedure, shortened: as §1
Mus musculus [4] = test: Anticonvulsant activity in albino CF1 mouse assessed as protection against subcutaneous metrazol-induced seizures at 300 mg/kg, ip after 0.5 hrs; type: functional, organism-based; design: dose 300 mg/kg; procedure, shortened: as §1
Mus musculus [5] = test: Anticonvulsant activity in albino CF1 mouse assessed as protection against subcutaneous metrazol-induced seizures at 30 mg/kg, ip after 4 hrs; type: functional, organism-based; design: dose 30 mg/kg; procedure, shortened: as §1
Mus musculus [6] = test: Anticonvulsant activity in albino CF1 mouse assessed as protection against subcutaneous metrazol-induced seizures at 100 mg/kg, ip after 4 hrs; type: functional, organism-based; design: dose 100 mg/kg; procedure, shortened: as §1
Mus musculus [7] = test: Anticonvulsant activity in albino CF1 mouse assessed as protection against subcutaneous metrazol-induced seizures at 300 mg/kg, ip after 4 hrs; type: functional, organism-based; design: dose 300 mg/kg; procedure, shortened: as §1
Mus musculus [8] = test: Anticonvulsant activity in albino CF1 mouse assessed as protection against maximal electroshock-induced seizures at 30 mg/kg, ip after 0.5 hrs; type: functional, organism-based; design: dose 30 mg/kg; procedure, shortened: as §1
Mus musculus [9] = test: Anticonvulsant activity in albino CF1 mouse assessed as protection against maximal electroshock-induced seizures at 100 mg/kg, ip after 0.5 hrs; type: functional, organism-based; design: dose 100 mg/kg; procedure, shortened: as §1
Mus musculus [10] = test: Anticonvulsant activity in albino CF1 mouse assessed as protection against maximal electroshock-induced seizures at 300 mg/kg, ip after 0.5 hrs; type: functional, organism-based; design: dose 300 mg/kg; procedure, shortened: as §1
Mus musculus [11] = test: Anticonvulsant activity in albino CF1 mouse assessed as protection against maximal electroshock-induced seizures at 30 mg/kg, ip after 4 hrs; type: functional, organism-based; design: dose 30 mg/kg; procedure, shortened: as §1
Mus musculus [12] = test: Anticonvulsant activity in albino CF1 mouse assessed as protection against maximal electroshock-induced seizures at 100 mg/kg, ip after 4 hrs; type: functional, organism-based; design: dose 100 mg/kg; procedure, shortened: as §1
Mus musculus [13] = test: Anticonvulsant activity in albino CF1 mouse assessed as protection against maximal electroshock-induced seizures at 300 mg/kg, ip after 4 hrs; type: functional, organism-based; design: dose 300 mg/kg; procedure, shortened: as §1
Mus musculus [14] = test: Neurotoxicity in albino CF1 mouse assessed as minimal motor impairment at 30 mg/kg, ip after 0.5 hrs by rotarod test; type: toxicity, organism-based; design: dose 30 mg/kg, route intraperitoneal; settings: in vivo; procedure, shortened: as §1
Mus musculus [15] = test: Neurotoxicity in albino CF1 mouse assessed as minimal motor impairment at 300 mg/kg, ip after 0.5 hrs by rotarod test; type: toxicity, organism-based; design: dose 300 mg/kg, route intraperitoneal; settings: in vivo; procedure, shortened: as §1
Mus musculus [16] = test: Neurotoxicity in albino CF1 mouse assessed as minimal motor impairment at 30 mg/kg, ip after 4 hrs by rotarod test; type: toxicity, organism-based; design: dose 30 mg/kg, route intraperitoneal; settings: in vivo; procedure, shortened: as §1
Mus musculus [17] = test: Neurotoxicity in albino CF1 mouse assessed as minimal motor impairment at 100 mg/kg, ip after 4 hrs by rotarod test; type: toxicity, organism-based; design: dose 100 mg/kg, route intraperitoneal; settings: in vivo; procedure, shortened: as §1
Mus musculus [18] = test: Neurotoxicity in albino CF1 mouse assessed as minimal motor impairment at 300 mg/kg, ip after 4 hrs by rotarod test; type: toxicity, organism-based; design: dose 300 mg/kg, route intraperitoneal; settings: in vivo; procedure, shortened: as §1
Rattus norvegicus [19] = test: Anticonvulsant activity in Sprague-Dawley albino rat assessed as protection against maximal electroshock-induced seizures at 30 mg/kg, po after 15 mins; type: functional, organism-based; design: dose 30 mg/kg
Procedure, shortened: (§2)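 Rats dosed orally. Anti-MES protection was scored as animals protected over animals tested at each time after dosing. Neurotoxicity was scored as motor impairment or sedation, as animals affected over animals tested.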

Rattus norvegicus [20] = test: Anticonvulsant activity in Sprague-Dawley albino rat assessed as protection against maximal electroshock-induced seizures at 30 mg/kg, po after 30 mins; type: functional, organism-based; design: dose 30 mg/kg; procedure, shortened: as §2
Rattus norvegicus [21] = test: Anticonvulsant activity in Sprague-Dawley albino rat assessed as protection against maximal electroshock-induced seizures at 30 mg/kg, po after 1 hr; type: functional, organism-based; design: dose 30 mg/kg; procedure, shortened: as §2
Rattus norvegicus [22] = test: Anticonvulsant activity in Sprague-Dawley albino rat assessed as protection against maximal electroshock-induced seizures at 30 mg/kg, po after 2 hrs; type: functional, organism-based; design: dose 30 mg/kg; procedure, shortened: as §2
Rattus norvegicus [23] = test: Anticonvulsant activity in Sprague-Dawley albino rat assessed as protection against maximal electroshock-induced seizures at 30 mg/kg, po after 4 hrs; type: functional, organism-based; design: dose 30 mg/kg; procedure, shortened: as §2
Rattus norvegicus [24] = test: Anticonvulsant activity in Sprague-Dawley albino rat assessed as protection against maximal electroshock-induced seizures at 100 mg/kg, po after 30 mins; type: functional, organism-based; design: dose 100 mg/kg; procedure, shortened: as §2
Rattus norvegicus [25] = test: Anticonvulsant activity in Sprague-Dawley albino rat assessed as protection against maximal electroshock-induced seizures at 100 mg/kg, po after 4 hrs; type: functional, organism-based; design: dose 100 mg/kg; procedure, shortened: as §2
Rattus norvegicus [26] = test: Neurotoxicity in Sprague-Dawley albino rat assessed as minimal motor impairment at 30 mg/kg, po by rotarod test; type: toxicity, organism-based; design: dose 30 mg/kg, route oral; settings: in vivo; procedure, shortened: as §2
Rattus norvegicus [27] = test: Neurotoxicity in Sprague-Dawley albino rat assessed as minimal motor impairment at 100 mg/kg, po by rotarod test; type: toxicity, organism-based; design: dose 100 mg/kg, route oral; settings: in vivo; procedure, shortened: as §2
Rattus norvegicus [28] = test: Anticonvulsant activity in po dosed Sprague-Dawley albino rat assessed as protection against maximal electroshock-induced seizures; type: functional
Procedure, shortened: (§3)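 Quantitative testing: rats dosed orally or ip in MES and scMet tests, and mice dosed ip, including the 6 Hz (32 mA) psychomotor seizure test. ED50 and TD50 were reported in mg/kg with ranges in parentheses. Protective index was calculated as TD50/ED50.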

Rattus norvegicus [29] = test: Protective index, ratio of TD50 for po dosed Sprague-Dawley albino rat by rotarod test to ED50 for po dosed Sprague-Dawley albino rat by maximal electroshock seizures test; type: functional
Procedure, shortened: (§4)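 Protective index calculated as TD50/ED50, with TD50 and ED50 taken from the same species and dosing route.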

Rattus norvegicus [30] = test: Anticonvulsant activity in po dosed Sprague-Dawley albino rat assessed as protection against subcutaneous metrazol-induced seizures; type: functional; procedure, shortened: as §3
Rattus norvegicus [31] = test: Protective index, ratio of TD50 for po dosed Sprague-Dawley albino rat by rotarod test to ED50 for po dosed Sprague-Dawley albino rat by subcutaneous metrazol seizures test; type: functional; procedure, shortened: as §4
Rattus norvegicus [32] = test: Neurotoxicity in pilocarpine-induced status epilepticus Sprague-Dawley albino rat model assessed as minimal motor impairment at 300 mg/kg, ip after 0.25 hr by rotarod test; type: toxicity, organism-based; design: dose 300 mg/kg, route intraperitoneal; settings: in vivo
Procedure, shortened: (§5)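 Rat pilocarpine status epilepticus model: test carbamate given at 0 or 30 min after the first observed Racine stage 3 motor seizure, which marks SE onset. Neurotoxicity was scored within the same model.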

Rattus norvegicus [33] = test: Neurotoxicity in pilocarpine-induced status epilepticus Sprague-Dawley albino rat model assessed as minimal motor impairment at 100 mg/kg, ip after 0.5 hrs by rotarod test; type: toxicity, organism-based; design: dose 100 mg/kg, route intraperitoneal; settings: in vivo
Rattus norvegicus [34] = test: Neurotoxicity in pilocarpine-induced status epilepticus Sprague-Dawley albino rat model assessed as minimal motor impairment at 300 mg/kg, ip after 0.5 hrs by rotarod test; type: toxicity, organism-based; design: dose 300 mg/kg, route intraperitoneal; settings: in vivo; procedure, shortened: as §5
Rattus norvegicus [35] = test: Neurotoxicity in pilocarpine-induced status epilepticus Sprague-Dawley albino rat model assessed as minimal motor impairment at 100 mg/kg, ip after 1 hr by rotarod test; type: toxicity, organism-based; design: dose 100 mg/kg, route intraperitoneal; settings: in vivo
Rattus norvegicus [36] = test: Neurotoxicity in pilocarpine-induced status epilepticus Sprague-Dawley albino rat model assessed as minimal motor impairment at 300 mg/kg, ip after 1 hr by rotarod test; type: toxicity, organism-based; design: dose 300 mg/kg, route intraperitoneal; settings: in vivo; procedure, shortened: as §5
Rattus norvegicus [37] = test: Neurotoxicity in pilocarpine-induced status epilepticus Sprague-Dawley albino rat model assessed as minimal motor impairment at 100 mg/kg, ip after 2 hrs by rotarod test; type: toxicity, organism-based; design: dose 100 mg/kg, route intraperitoneal; settings: in vivo
Rattus norvegicus [38] = test: Neurotoxicity in pilocarpine-induced status epilepticus Sprague-Dawley albino rat model assessed as minimal motor impairment at 300 mg/kg, ip after 2 hrs by rotarod test; type: toxicity, organism-based; design: dose 300 mg/kg, route intraperitoneal; settings: in vivo; procedure, shortened: as §5
Rattus norvegicus [39] = test: Neurotoxicity in pilocarpine-induced status epilepticus Sprague-Dawley albino rat model assessed as minimal motor impairment at 100 mg/kg, ip after 4 hrs by rotarod test; type: toxicity, organism-based; design: dose 100 mg/kg, route intraperitoneal; settings: in vivo
Rattus norvegicus [40] = test: Neurotoxicity in pilocarpine-induced status epilepticus Sprague-Dawley albino rat model assessed as minimal motor impairment at 300 mg/kg, ip after 4 hrs by rotarod test; type: toxicity, organism-based; design: dose 300 mg/kg, route intraperitoneal; settings: in vivo; procedure, shortened: as §5

CCCC(CCC)COC(N)=O
TD50 [1]: > 500 mg/kg
Activity (Mus musculus [2]): inactive
Activity (Mus musculus [3]): inactive
Activity (Mus musculus [4]): Active
Activity (Mus musculus [5]): inactive
Activity (Mus musculus [6]): inactive
Activity (Mus musculus [7]): Active
Activity (Mus musculus [8]): inactive
Activity (Mus musculus [9]): Active
Activity (Mus musculus [10]): Active
Activity (Mus musculus [11]): inactive
Activity (Mus musculus [12]): inactive
Activity (Mus musculus [13]): Active
Activity (Mus musculus [14]): Non-toxic
Activity (Mus musculus [15]): Toxic
Activity (Mus musculus [16]): Non-toxic
Activity (Mus musculus [17]): Non-toxic
Activity (Mus musculus [18]): Toxic
Activity (Rattus norvegicus [19]): inactive
Activity (Rattus norvegicus [20]): inactive
Activity (Rattus norvegicus [21]): inactive
Activity (Rattus norvegicus [22]): inactive
Activity (Rattus norvegicus [23]): inactive
Activity (Rattus norvegicus [24]): Active
Activity (Rattus norvegicus [25]): inactive
Activity (Rattus norvegicus [26]): Non-toxic
Activity (Rattus norvegicus [27]): Non-toxic
ED50 (Rattus norvegicus [28]): 35 mg/kg
Ratio TD50/ED50 (Rattus norvegicus [29]): >14
ED50 (Rattus norvegicus [30]): > 125 mg/kg
Ratio TD50/ED50 (Rattus norvegicus [31]): >4
Activity (Rattus norvegicus [32]): Toxic
Activity (Rattus norvegicus [33]): Non-toxic
Activity (Rattus norvegicus [34]): Toxic
Activity (Rattus norvegicus [35]): Non-toxic
Activity (Rattus norvegicus [36]): Toxic
Activity (Rattus norvegicus [37]): Non-toxic
Activity (Rattus norvegicus [38]): Toxic
Activity (Rattus norvegicus [39]): Non-toxic
Activity (Rattus norvegicus [40]): Toxic
